# Publication PMC11094580 (EFSA Journal, 2024)
# Read-outs that look alike come from different tables or passages of the source.
# Legend:
# [1] = tested on: Mice (strain not specified); conditions: Gavage, M, 3/group; ref Ortiz‐Andrade et al. (2008); cited from earlier work
# [2] = Solubility of naringenin in various solvents; assay type: physicochemical; conditions: for Naringenin concentration (solubility): 25°C
# [3] = ref Gardana et al. (2007), cited from earlier work
# [4] = cited from earlier work
# [5] = tested on: CYP2C19; conditions: ref Lu et al. (2011); cited from earlier work
# [6] = human volunteers; ref Documentation provided to EFSA No. 4; cited from earlier work
# [7] = ref Kanaze et al. (2007), cited from earlier work
# [8] = tested on: felodipine metabolism in human liver microsomes; conditions: substrate felodipine; ref Fasinu et al. (2013), Ho et al. (2001); cited from earlier work
# [9] = target: simvastatin metabolism; conditions: rat and human hepatocytes and microsomes; ref Ubeaud et al. (1999); cited from earlier work
# [10] = tested on: Wistar rats; test: In vivo micronucleus assay in peripheral blood; set-up: species or system rat
# [11] = tested on: CYP2D6; conditions: concentrations up to 10 μM; ref Lu et al. (2011); cited from earlier work
# [12] = tested on: Bifidobacterium longum R0175; conditions: 25 μg/mL, cultures of B. longum; ref Pereira‐Caro et al. (2016); cited from earlier work
# [13] = ref Rebello et al. (2020), cited from earlier work
# [14] = target: simvastatin metabolism in human liver microsomes; conditions: ref Ubeaud et al. (1999); cited from earlier work
# [15] = ref Bugianesi et al. (2002), cited from earlier work
# [16] = tested on: human peripheral blood lymphocytes; test: In vitro micronucleus assay with FISH analysis
# [17] = 24 h urine, ref Aschoff et al. (2016), cited from earlier work
# [18] = tested on: CYP3A4; conditions: testosterone (10 μM); ref Lu et al. (2011); cited from earlier work
# [19] = tested on: ERβ and ERα; conditions: in vitro; ref Helle et al. (2015); cited from earlier work
# [20] = tested on: Wistar rats; conditions: ref Selvam and Kaliyaperumal (2015), cited from earlier work
# [21] = tested on: Wistar rats; conditions: Gavage, M, 3/group; ref Ortiz‐Andrade et al. (2008); cited from earlier work
# [22] = target: simvastatin metabolism in rat liver microsomes; conditions: ref Ubeaud et al. (1999); cited from earlier work
# [23] = Stability as powder; assay type: physicochemical; conditions: room temperature (~ 22°C), long-term
# Procedure, shortened: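 The solid was held under accelerated conditions (45°C) and under normal storage at room temperature.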
smiles,measurement,setting,value
"O=C1CC(c2ccc(O)cc2)Oc2cc(O)cc(O)c21 (centres unmarked) [naringenin, 4H‐1‐Benzopyran‐4‐one, 2,3‐dihydro‐5,7‐dihydroxy‐2‐(4‐hydroxyphenyl)‐]",LD50,[1],> 5000 mg/kg bw
same,solubility,"[2]; 80% ethanol, 25 °C, organic solvent or mixture",~60 mg/mL
same,Solubility in ethanol,[2]; 95% ethanol,Soluble
same,Naringenin concentration (solubility),[2]; Ethanol,10 % (w/w)
same,Naringenin concentration (solubility),"[2]; Ethanol, 80%",5 % (w/w)
same,Naringenin concentration (solubility),[2]; Propylene glycol,2.5 % (w/w)
same,solubility,"[2]; ethanol, 25 °C, organic solvent or mixture",~125 mg/mL
same,solubility,[2]; in water,Almost insoluble
same,Solubility in other,[2]; other solvents,Soluble in ether and benzene
same,solubility,"[2]; propylene glycol, 25 °C, organic solvent or mixture",~25 mg/mL
same,solubility,"[2]; water, 25 °C",0.05 mg/mL
same,C max (plasma naringenin),"[3]; BOJ 150 mL, 6 mg (22 μmol)",16.4 ng/mL
same,C max (plasma naringenin),"[3]; BOJ 300 mL, 12 mg (44 μmol)",34 ng/mL
same,increase of solubility in water upon change of pH,"[4]; 25°C, pH from 6.5 to 8.5, ref Lucas‐Abellán et al. (2019)",~ 20 fold
same,increase of solubility in water upon increase of temperature,"[4]; from 25 to 35°C, ref Zhang et al. (2013), Lucas‐Abellán et al. (2019)",2 factor
same,IC50,[5],< 5 µM
same,glucuronic acid and sulfate conjugates as share of the dose,[6],~ 20 % of the dose
same,Cmax,[7]; single oral 135 mg (496 μmol) capsule,7.5 µM
same,"cumulative urinary excretion, percentage of administered dose","[7]; single oral 135 mg capsule, 24 h after dosing",5.81 ± 0.81%
same,T max (time of peak plasma level),[7]; single oral 135 mg capsule,4 h
same,time of first appearance in plasma after dosing,[7]; single oral 135 mg capsule,20 min
same,Half-life of elimination (plasma),"[7]; single oral 135 mg capsule, listed as NAR‐A",T ½ ~ 2.3 h
same,IC50,[8],122 µM
same,Ki,[9],5 to 30 µM
same,% MNPCE frequency,[10]; 500 mg/kg bw per day,0.06 ± 0.01%
same,% MNPCE frequency,[10]; 2000 mg/kg bw per day,0.06 ± 0.02%
same,maximum tolerated dose (MTD),"[10]; gavage at 0, 24 and 45 h, male and female rats",2000 mg/kg bw per day
same,% MNPCE frequency,"[10]; mid‐dose (1000 mg/kg bw per day), male rats, blood 3 h after last administration",0.08 ± 0.01%
same,inhibition,[11],No appreciable inhibition
same,Recovery,[12],88%
same,AUC0‐24h,[13]; 150 mg,67.61 ± 24.26 µM·h
same,T max,[13]; 150 mg,2 h
same,half-life in plasma,[13]; 150 mg,3 h
same,T max,"[13]; 150 mg, listed as Nar‐A",3.2 ± 0.7 h
same,AUC0‐24h,[13]; 600 mg,199.05 ± 24.36 µM·h
same,T max,[13]; 600 mg,2 h
same,half-life in plasma,[13]; 600 mg,2.65 h
same,T max,"[13]; 600 mg, listed as NAR‐A",2.4 ± 0.7 h
same,Ki,[14],23 µM
same,C max,"[15]; 3.8 mg (14 μmol), tomato paste/oil",32 ± 8 ng/mL
same,unconjugated naringenin in plasma,"[15]; 3.8 mg, tomato paste test meal",did not find unconjugated naringenin in plasma samples
same,Plasma half-life,"[15]; 3.8 mg, tomato paste/oil",Decline by 2 h and later
same,MN centromere-negative (FISH analysis),"[16]; 4‐h treatment with or without S9‐mix, naringenin 75, 200 and 250 μg/mL",> 64%
same,Result,"[16]; 125, 150, 200 μg/mL (4 h + 24 h, +S9)",Positive FISH analysis indicates that naringenin induced micronuclei by a clastogenic mechanism
same,Result,"[16]; 125, 150, 200, 250 μg/mL (4 h + 24 h, –S9)",Positive FISH analysis indicates that naringenin induced micronuclei by a clastogenic mechanism
same,MNBN frequency,[16]; 24 h + 24 h treatment,no statistically significant increase
same,proportion of naringenin excreted in the urine,[17]; after orange fruit (400 g),12.9%
same,proportion of naringenin excreted in the urine,[17]; after pasteurised orange juice (719 g),20.3%
same,affinity for oestrogen receptors,[19],stronger affinity with ERβ than ERα
same,LD50,"[20]; Gavage, M, 10/group, arithmetic method",340 mg/kg bw
same,LD50,"[20]; rats, considered not reliable by the Panel",about 330 mg/kg bw
same,LD50,[21],> 5000 mg/kg bw
same,Ki,[22],30 µM
same,time remaining stable,[23],~2 years
